Test results: ChEMBL document CHEMBL1177730, “Bivalent diketopiperazine-based tropomysin receptor kinase C (TrkC) antagonists” (J Med Chem, 2010)
Calls of active or inactive are those of the source. The calls are words filed in the database; no cut-off is given here.

What was measured:
[1] = biological target: NT-3 growth factor receptor (Homo sapiens) (UniProt Q16288); test: Antagonist activity at human TrkC expressed in mouse NIH/3T3 cells assessed as inhibition of NT3-induced cytoprotection at 20 uM by MTT assay relative to NT3; format: functional, cell-based; details: NIH3T3
Sequence of NT-3 growth factor receptor (Homo sapiens) (Q16288 32-839 limits assumed): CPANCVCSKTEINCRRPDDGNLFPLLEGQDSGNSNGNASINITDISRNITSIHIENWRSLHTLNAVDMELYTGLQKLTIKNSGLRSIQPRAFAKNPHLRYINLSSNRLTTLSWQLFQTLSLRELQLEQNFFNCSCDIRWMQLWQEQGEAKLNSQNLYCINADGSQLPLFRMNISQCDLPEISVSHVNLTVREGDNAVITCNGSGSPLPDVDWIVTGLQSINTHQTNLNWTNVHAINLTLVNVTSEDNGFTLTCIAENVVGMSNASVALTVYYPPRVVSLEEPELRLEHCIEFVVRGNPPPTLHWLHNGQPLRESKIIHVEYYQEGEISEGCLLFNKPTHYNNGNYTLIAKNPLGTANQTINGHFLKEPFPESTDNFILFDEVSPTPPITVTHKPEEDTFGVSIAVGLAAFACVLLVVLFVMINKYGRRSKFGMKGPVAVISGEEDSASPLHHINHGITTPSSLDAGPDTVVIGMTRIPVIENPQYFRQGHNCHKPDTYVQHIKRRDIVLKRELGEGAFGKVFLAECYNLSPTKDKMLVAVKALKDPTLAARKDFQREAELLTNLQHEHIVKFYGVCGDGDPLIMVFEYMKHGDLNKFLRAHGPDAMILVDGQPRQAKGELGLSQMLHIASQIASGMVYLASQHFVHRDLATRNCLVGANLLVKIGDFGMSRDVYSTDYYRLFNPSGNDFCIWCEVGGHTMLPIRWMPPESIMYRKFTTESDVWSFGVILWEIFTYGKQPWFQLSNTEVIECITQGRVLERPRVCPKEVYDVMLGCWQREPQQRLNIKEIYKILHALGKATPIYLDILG
Method in brief: (§1)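 Survival of NIH-3T3 cells expressing TrkA, TrkC or IGF-1R was measured by MTT in serum-free medium. Medium held the matching growth factor (NGF for TrkA, NT-3 for TrkC, IGF-1 for IGF-1R) at optimal 10 nM or sub-optimal 0.2 nM, ± compound at 20 μM. Survival was expressed relative to optimal growth factor-mediated survival (100%); average ± sd.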

[2] = biological target: High affinity nerve growth factor receptor (Homo sapiens) (UniProt P04629); test: Antagonist activity at human TrkA expressed in mouse NIH/3T3 assessed as inhibition of NGF-induced cytoprotection at 20 uM by MTT assay relative to NGF; format: functional, cell-based; details: NIH3T3; method in brief: as §1
Sequence of High affinity nerve growth factor receptor (Homo sapiens) (P04629 33-796 limits assumed): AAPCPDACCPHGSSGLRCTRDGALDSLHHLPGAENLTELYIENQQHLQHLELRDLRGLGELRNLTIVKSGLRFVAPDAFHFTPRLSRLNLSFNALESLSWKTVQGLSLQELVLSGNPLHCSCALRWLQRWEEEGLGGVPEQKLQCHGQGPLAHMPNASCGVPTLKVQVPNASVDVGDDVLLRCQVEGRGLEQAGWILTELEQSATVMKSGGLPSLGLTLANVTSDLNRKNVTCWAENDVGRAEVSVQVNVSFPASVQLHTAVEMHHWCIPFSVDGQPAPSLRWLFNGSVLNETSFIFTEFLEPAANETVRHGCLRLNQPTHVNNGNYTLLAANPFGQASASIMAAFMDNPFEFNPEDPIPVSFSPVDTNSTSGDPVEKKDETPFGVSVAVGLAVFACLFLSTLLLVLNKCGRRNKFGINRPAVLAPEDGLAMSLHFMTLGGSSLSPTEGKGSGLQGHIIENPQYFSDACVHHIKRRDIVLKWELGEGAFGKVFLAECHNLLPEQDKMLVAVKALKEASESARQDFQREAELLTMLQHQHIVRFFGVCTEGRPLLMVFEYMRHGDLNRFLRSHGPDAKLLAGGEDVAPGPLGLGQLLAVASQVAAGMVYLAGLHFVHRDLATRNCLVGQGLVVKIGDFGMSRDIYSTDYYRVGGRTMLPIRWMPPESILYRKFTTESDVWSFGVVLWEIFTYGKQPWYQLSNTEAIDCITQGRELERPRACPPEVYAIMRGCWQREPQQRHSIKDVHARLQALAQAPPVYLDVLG

[3] = biological target: Insulin-like growth factor 1 receptor (Homo sapiens) (UniProt P08069); test: Antagonist activity at human IGF1R expressed in mouse NIH/3T3 cells assessed as inhibition of IGF-induced cytoprotection at 20 uM by MTT assay relative to IGF; format: functional, cell-based; details: NIH3T3; method in brief: as §1
Sequence of Insulin-like growth factor 1 receptor (Homo sapiens) (P08069 31-736 limits assumed): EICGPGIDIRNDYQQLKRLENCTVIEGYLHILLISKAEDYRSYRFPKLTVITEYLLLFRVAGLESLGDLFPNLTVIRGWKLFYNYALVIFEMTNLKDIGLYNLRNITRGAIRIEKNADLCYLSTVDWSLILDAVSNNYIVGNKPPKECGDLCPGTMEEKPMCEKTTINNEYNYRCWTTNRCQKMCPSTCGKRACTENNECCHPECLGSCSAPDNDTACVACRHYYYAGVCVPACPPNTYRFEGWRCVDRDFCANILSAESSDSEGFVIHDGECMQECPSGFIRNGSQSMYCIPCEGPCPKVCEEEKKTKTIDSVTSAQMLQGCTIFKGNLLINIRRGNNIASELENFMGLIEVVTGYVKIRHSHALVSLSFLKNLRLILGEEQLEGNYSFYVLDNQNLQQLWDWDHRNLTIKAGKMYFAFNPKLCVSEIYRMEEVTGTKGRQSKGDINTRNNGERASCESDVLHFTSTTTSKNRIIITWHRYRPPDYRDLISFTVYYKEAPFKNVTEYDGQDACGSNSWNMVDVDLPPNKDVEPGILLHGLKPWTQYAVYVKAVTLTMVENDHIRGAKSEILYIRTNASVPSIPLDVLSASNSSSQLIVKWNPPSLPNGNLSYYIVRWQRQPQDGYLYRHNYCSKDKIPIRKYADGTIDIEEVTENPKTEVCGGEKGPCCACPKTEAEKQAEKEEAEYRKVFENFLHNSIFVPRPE
Sequence of Insulin-like growth factor 1 receptor (Homo sapiens) (P08069 741-1367 limits assumed): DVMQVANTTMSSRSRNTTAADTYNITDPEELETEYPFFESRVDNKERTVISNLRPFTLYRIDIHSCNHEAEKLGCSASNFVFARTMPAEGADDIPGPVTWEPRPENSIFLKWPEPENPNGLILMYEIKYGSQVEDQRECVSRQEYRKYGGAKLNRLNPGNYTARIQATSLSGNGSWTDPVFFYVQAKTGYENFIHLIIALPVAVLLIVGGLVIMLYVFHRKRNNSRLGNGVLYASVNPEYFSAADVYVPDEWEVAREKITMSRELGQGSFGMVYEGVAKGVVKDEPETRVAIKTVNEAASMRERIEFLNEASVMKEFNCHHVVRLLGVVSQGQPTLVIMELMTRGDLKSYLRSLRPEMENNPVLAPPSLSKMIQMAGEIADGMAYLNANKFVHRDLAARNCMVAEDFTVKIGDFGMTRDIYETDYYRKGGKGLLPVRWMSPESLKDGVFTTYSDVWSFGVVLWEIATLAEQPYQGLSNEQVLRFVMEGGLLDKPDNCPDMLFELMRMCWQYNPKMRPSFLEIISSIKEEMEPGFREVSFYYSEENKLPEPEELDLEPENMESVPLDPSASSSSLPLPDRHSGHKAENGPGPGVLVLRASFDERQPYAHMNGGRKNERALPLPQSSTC

[4] = system: NIH3T3; test: Cytotoxicity against mouse NIH/3T3 cells by MTT assay; format: cell-based
[5] = biological target: NT-3 growth factor receptor (Homo sapiens) (UniProt Q16288); test: Antagonist activity at human TrkC expressed in mouse NIH/3T3 cells assessed as decrease in NT3-induced TrkC-pTyr level at 20 uM after 20 mins by Western blotting; format: functional, cell-based; set-up: scale not given: the % may be the effect or the level left; details: NIH3T3
Method in brief: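 NIH3T3-TrkC cells were exposed to NT-3 (2 nM) ± compound (20 μM) for 20 min. Detergent lysates were Western blotted with anti-pTyr mAb 4G10 and anti-phospho-MAPK, then re-blotted for actin to normalise loading. Bands were quantified by densitometry.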

[6] = biological target: High affinity nerve growth factor receptor (Homo sapiens) (UniProt P04629); test: Antagonist activity at human TrkA expressed in mouse NIH/3T3 cells assessed as decrease in NGF-induced tyrosin phosphorylation at 20 uM after 20 mins by Western blotting; format: functional, cell-based; details: NIH3T3
[7] = biological target: Insulin-like growth factor 1 receptor (Homo sapiens) (UniProt P08069); test: Antagonist activity at human IGF1R expressed in mouse NIH/3T3 cells assessed as decrease in IGF-induced tyrosin phosphorylation at 20 uM after 20 mins by Western blotting; format: functional, cell-based; details: NIH3T3
[8] = biological target: NT-3 growth factor receptor (Homo sapiens) (UniProt Q16288); test: Binding affinity at human TrkC expressed in mouse NIH/3T3 cells by FACS analysis; format: cell-based; details: NIH3T3
Method in brief: (§2)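 Stably transfected NIH-3T3 cells expressing the indicated receptor were incubated at 4 °C with biotin-tagged ligand (50 μM), then with fluorescein-avidin. After washing, cells were analysed by flow cytometry. Background mean channel fluorescence of NIH-IGF-1R cells was subtracted to give specific binding. Mean ± SEM, n = 3 independent experiments.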

[9] = biological target: High affinity nerve growth factor receptor (Homo sapiens) (UniProt P04629); test: Binding affinity to human TrkA expressed in mouse NIH/3T3 cells by FACS analysis; format: cell-based; details: NIH3T3; method in brief: as §2
[10] = biological target: Insulin-like growth factor 1 receptor (Homo sapiens) (UniProt P08069); test: Binding affinity to human IGF1R expressed in mouse NIH/3T3 cells by FACS analysis; format: cell-based; details: NIH3T3
[11] = biological target: Tumor necrosis factor receptor superfamily member 16 (p75NTR, NGFR) (Homo sapiens) (UniProt P08138); test: Binding affinity to human p75 expressed in mouse NIH/3T3 cells by FACS analysis; details: NIH3T3
Sequence of Tumor necrosis factor receptor superfamily member 16 (p75NTR, NGFR) (Homo sapiens) (P08138 whole entry, looked up): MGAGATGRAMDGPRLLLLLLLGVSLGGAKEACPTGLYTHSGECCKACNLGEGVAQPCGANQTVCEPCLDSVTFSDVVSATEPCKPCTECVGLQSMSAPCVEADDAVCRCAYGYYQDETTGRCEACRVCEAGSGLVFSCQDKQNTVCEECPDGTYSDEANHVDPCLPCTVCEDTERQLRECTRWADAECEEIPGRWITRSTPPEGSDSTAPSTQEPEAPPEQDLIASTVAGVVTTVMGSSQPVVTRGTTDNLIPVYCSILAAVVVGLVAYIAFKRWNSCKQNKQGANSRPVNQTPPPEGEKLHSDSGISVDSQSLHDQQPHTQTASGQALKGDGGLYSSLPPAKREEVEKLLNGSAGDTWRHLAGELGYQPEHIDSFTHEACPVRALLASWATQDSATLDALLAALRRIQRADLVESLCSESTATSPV

In the case of `CN1C(=O)CN([C@@H](CCCCN)C(=O)NCCCCCCCCCCC(=O)N2CCN(c3nc(NCCCC[C@@H]4SC[C@@H]5NC(=O)N[C@@H]54)nc(N4CCN(C(=O)[C@H](CCCCN)N5CC(=O)N(C)[C@@H](CCC(=O)O)C5=O)CC4)n3)CC2)C(=O)[C@@H]1CCC(=O)O`, the inhibition [1] was 30%, the inhibition [2] was “inactive” and the inhibition [3] was “inactive”. For the same molecule, the Activity [4] was “Non-toxic”, the Activity [5] was 40% and the Activity [6] was “inactive”. The Activity [7] was “inactive”, the Activity [8] was “Active” and the Activity [9] was “inactive”. For the same molecule, the Activity [10] was “inactive” and the Activity [11] was “inactive”.
